Among the data in ChEMBL document CHEMBL1133744, “Synthesis and biological evaluation of bombesin constrained analogues” (J Med Chem, 2000) are Ki and EC50 values, retold here.

The structures appear in SMILES notation.

Assay [1] addresses Gastrin-releasing peptide receptor (Rattus norvegicus, UniProt P52500). Put plainly: In vitro binding affinity against bombesin / GRP receptors on rat pancreatic acini. In a few lines: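 Male Wistar rat dispersed pancreatic acini (about 1 mg/mL protein) incubated 60 min at 37 °C with 20 pM (3-[125I]iodotyrosyl15)GRP and varying analogue; pellet centrifuged at 10000g, washed twice, counted. Nonspecific binding with 10 μM unlabeled BN. Specific binding as %, mean ± SD of three experiments in duplicate.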

The nature of assay [2]: Binding affinity against BN (bombesin) / GRP receptors in Swiss 3T3 cells. Type of assay: cell-based, Mus musculus. In a few lines:
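Intact Swiss 3T3 cells (seeded 10⁵/well, 24 h in serum-free medium with 0.2% BSA) incubated 1 h at 22 °C in DMEM/0.2% BSA with 20 pM (3-[125I]iodotyrosyl15)GRP and varying compound; washed with cold PBS/0.2% BSA, NaOH-solubilized, radioactivity counted. Nonspecific binding with 10 μM BN. Duplicates, at least three separate trials.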

A short description of assay [3]: Compound was tested for stimulating [3H]-thymidine accumulation in Swiss 3T3 cells. Type of assay: functional, cell-based. Conditions: Mus musculus, NIH3T3, 24 h. In a few lines:
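Swiss 3T3 cells seeded 10⁵/well, 24 h in medium with 0.2% BSA without serum, then 24 h in DMEM/0.2% BSA; treated 24 h at 37 °C with varying analogue alone or with 10^-7 M BN, then 0.5 μCi [3H]thymidine for 2 h; TCA-precipitable radioactivity after NaOH solubilization. Agonism tested up to 10^-6 M.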

The species entered for a further assay is Rattus norvegicus. The assay is described as follows: Compound was tested for stimulating amylase secretion on rat pancreatic acini. Format: functional, organism-based. In a few lines:
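Dispersed pancreatic acini from male Wistar rats (200-300 g), about 1 mg protein/mL, incubated 30 min at 37 °C in HEPES pH 7.4 buffer with 1% BSA; amylase by Phadebas method, expressed as % of maximal BN response. Antagonism: varying analogue with 1 nM BN. Duplicate incubations.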

Sequence of Gastrin-releasing peptide receptor (P52500 whole entry): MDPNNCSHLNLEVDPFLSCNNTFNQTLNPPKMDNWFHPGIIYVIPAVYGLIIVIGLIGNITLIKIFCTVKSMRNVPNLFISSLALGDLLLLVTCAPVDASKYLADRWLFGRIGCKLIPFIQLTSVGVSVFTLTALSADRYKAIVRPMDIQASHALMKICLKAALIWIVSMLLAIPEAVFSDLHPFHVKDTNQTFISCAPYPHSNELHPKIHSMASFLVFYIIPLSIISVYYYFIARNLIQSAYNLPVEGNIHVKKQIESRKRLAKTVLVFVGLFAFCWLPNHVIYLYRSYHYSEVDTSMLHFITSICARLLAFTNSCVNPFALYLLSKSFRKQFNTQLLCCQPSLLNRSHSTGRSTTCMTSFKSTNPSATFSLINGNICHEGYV

Compound `CC(C)C[C@H](NC(=O)[C@H](CC(C)C)NC(=O)[C@H](Cc1cnc[nH]1)NC(=O)CN1CC[C@H](NC(=O)[C@H](C)NC(=O)[C@H](Cc2c[nH]c3ccccc23)NC(=O)[C@H](CCC(N)=O)NC(=O)[C@H](N)Cc2ccccc2)C1=O)C(N)=O` registered a Ki in assay [1] of 225 nM.
As for `COC(=O)[C@H](CC(C)C)NC(=O)[C@H](Cc1c[nH]cn1)NC(=O)CN1CCCC[C@H](NC(=O)[C@H](C)NC(=O)[C@H](Cc2c[nH]c3ccccc23)NC(=O)[C@H](CCC(N)=O)NC(=O)[C@H](N)Cc2ccccc2)C1=O`, the values for the Ki in assay [2] and in assay [1] were 2 nM and 5.2 nM, respectively.
Regarding `CC(C)C[C@H](NC(=O)[C@H](CC(C)C)NC(=O)[C@H](Cc1c[nH]cn1)NC(=O)CN1CCCC[C@H](NC(=O)[C@H](C)NC(=O)[C@H](Cc2c[nH]c3ccccc23)NC(=O)[C@H](CCC(N)=O)NC(=O)CCc2ccc(O)cc2)C1=O)C(N)=O`, the figures for the Ki in assay [2] and in assay [1] were 2 nM and 1.8 nM, respectively. Moreover, the EC50 in assay [3] turned out to be 0.2 nM; in the assay listed under Rattus norvegicus, 0.05 nM.
For the compound `CCCCC(O)[C@@H](CC(C)C)NC(=O)[C@H](Cc1c[nH]cn1)NC(=O)CN1CCCC[C@H](NC(=O)[C@H](C)NC(=O)[C@H](Cc2c[nH]c3ccccc23)NC(=O)[C@H](CCC(N)=O)NC(=O)[C@H](N)Cc2ccccc2)C1=O` (some centres undefined), the values for the Ki in assay [2] and in assay [1] were 2 nM and 9 nM, respectively.
For the compound `COC(=O)[C@H](CC(C)C)NC(=O)[C@H](Cc1c[nH]cn1)NC(=O)CN1CCCC[C@H](NC(=O)[C@H](C)NC(=O)[C@H](Cc2c[nH]c3ccccc23)NC(=O)[C@H](CCC(N)=O)NC(=O)CCc2ccc(O)cc2)C1=O`, the results for the Ki in assay [2] and in assay [1] were 1.2 nM and 3.1 nM, respectively.
On to `CC(C)C[C@H](NC(=O)[C@H](CC(C)C)NC(=O)[C@H](Cc1c[nH]cn1)NC(=O)CN1C(=O)[C@@H](NC(=O)[C@H](C)NC(=O)[C@H](Cc2c[nH]c3ccccc23)NC(=O)[C@H](CCC(N)=O)NC(=O)[C@H](N)Cc2ccccc2)N=C(c2ccccc2)c2ccccc21)C(N)=O`, for which, in assay [1], the inhibitory constant (Ki) was found to be 500 nM.
For the compound `CC(C)C[C@@H](NC(=O)[C@H](Cc1c[nH]cn1)NC(=O)CN1CCCC[C@H](NC(=O)[C@H](C)NC(=O)[C@H](Cc2c[nH]c3ccccc23)NC(=O)[C@H](CCC(N)=O)NC(=O)CCc2ccc(O)cc2)C1=O)C(=O)NO`, the Ki came out at 11 nM in assay [2] and 13 nM in assay [1].
Take `CC(C)C[C@@H](NC(=O)[C@H](Cc1c[nH]cn1)NC(=O)CN1CCCC[C@H](NC(=O)[C@H](C)NC(=O)[C@H](Cc2c[nH]c3ccccc23)NC(=O)[C@H](CCC(N)=O)NC(=O)[C@H](N)Cc2ccccc2)C1=O)C(=O)NO`: the figures for the inhibitory constant (Ki) in assay [2] and in assay [1] were 53 nM and 127 nM, respectively.
Consider `CCCCC(O)[C@@H](CC(C)C)NC(=O)[C@H](Cc1c[nH]cn1)NC(=O)CN1CCCC[C@H](NC(=O)[C@H](C)NC(=O)[C@H](Cc2c[nH]c3ccccc23)NC(=O)[C@H](CCC(N)=O)NC(=O)CCc2ccc(O)cc2)C1=O` (some centres undefined), for which the Ki in assay [2] is 0.8 nM; in assay [1], 3.8 nM.
With `CC(C)C[C@H](NC(=O)[C@H](CC(C)C)NC(=O)[C@H](Cc1c[nH]cn1)NC(=O)CN1CCCC[C@H](NC(=O)[C@H](C)NC(=O)[C@H](Cc2c[nH]c3ccccc23)NC(=O)[C@H](CCC(N)=O)NC(=O)[C@H](N)Cc2ccccc2)C1=O)C(N)=O`, the Ki amounted to 1 nM in assay [2] and 1.7 nM in assay [1]. Besides, the EC50 was 0.02 nM in assay [3] and 0.22 nM in the assay listed under Rattus norvegicus.
In assay [1], `CC(C)C[C@H](NC(=O)[C@H](CC(C)C)NC(=O)[C@H](Cc1cnc[nH]1)NC(=O)c1ccc(NC(=O)[C@H](C)NC(=O)[C@H](Cc2c[nH]c3ccccc23)NC(=O)[C@H](CCC(N)=O)NC(=O)[C@H](N)Cc2ccccc2)cc1)C(N)=O` had a Ki of 2250 nM.
Take `CC(C)C[C@H](NC(=O)[C@H](CC(C)C)NC(=O)[C@H](Cc1cnc[nH]1)NC(=O)c1ccccc1NC(=O)[C@H](C)NC(=O)[C@H](Cc1c[nH]c2ccccc12)NC(=O)[C@H](CCC(N)=O)NC(=O)[C@H](N)Cc1ccccc1)C(N)=O`: the Ki in assay [1] stood at 650 nM.
Same read-out and setting: in the case of `CC(C)C[C@H](NC(=O)[C@H](CC(C)C)NC(=O)[C@H](Cc1cnc[nH]1)NC(=O)c1cccc(NC(=O)[C@H](C)NC(=O)[C@H](Cc2c[nH]c3ccccc23)NC(=O)[C@H](CCC(N)=O)NC(=O)[C@H](N)Cc2ccccc2)c1)C(N)=O` it was 300 nM.
As to `CC(C)C[C@H](NC(=O)[C@H](CC(C)C)NC(=O)[C@H](Cc1c[nH]cn1)NC(=O)CNC(=O)[C@@H](NC(=O)[C@H](C)NC(=O)[C@H](Cc1c[nH]c2ccccc12)NC(=O)[C@H](CCC(N)=O)NC(=O)C(N)Cc1ccccc1)C(C)C)C(N)=O` (stereo in doubt) [listing 1 of 3 here], the values for the EC50 (in assay [3]; in the assay filed under Rattus norvegicus) were 0.08 nM and 0.03 nM, respectively.
In assay [1], `CC(C)C[C@H](NC(=O)[C@H](CC(C)C)NC(=O)[C@H](Cc1c[nH]cn1)NC(=O)CNC(=O)[C@@H](NC(=O)[C@H](C)NC(=O)[C@H](Cc1c[nH]c2ccccc12)NC(=O)[C@H](CCC(N)=O)NC(=O)C(N)Cc1ccccc1)C(C)C)C(N)=O` (stereo in doubt) [listing 2 of 3 here] showed an inhibition constant Ki of 3.2 nM.
On to `CC(C)C[C@H](NC(=O)[C@H](CC(C)C)NC(=O)[C@H](Cc1c[nH]cn1)NC(=O)CNC(=O)[C@@H](NC(=O)[C@H](C)NC(=O)[C@H](Cc1c[nH]c2ccccc12)NC(=O)[C@H](CCC(N)=O)NC(=O)C(N)Cc1ccccc1)C(C)C)C(N)=O` (stereo in doubt) [listing 3 of 3 here], for which the Ki in assay [2] amounted to 6.3 nM.

As a reminder, the Ki is a dissociation constant, usually derived from enzyme kinetics or from competition with a known ligand. The low end stands for higher affinity, the high end for lower affinity. What is called EC50 is the concentration that produces a half-maximal response. Lower therefore signals a more potent agent.
